In ChEMBL document CHEMBL2010803, “Novel NSAID 1-acyl-4-cycloalkyl/arylsemicarbazides and 1-acyl-5-benzyloxy/hydroxy carbamoylcarbazides as potential anticancer agents and antioxidants” (Eur J Med Chem, 2012):
Active and inactive are the calls of the source. The calls are words filed in the database; no cut-off is given here.

Tests used:
HCT-116 = assay: Cytostatic activity against human HCT116 cells after 72 hrs by MTT assay; assay type: functional, cell-based; conditions: HCT-116, 72 h
Summary of the method: (§1)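 Monolayers in DMEM with 10% FBS, 2 mM L-glutamine and penicillin/streptomycin, 37 °C, 5% CO2. Seeded at 1–3 × 10^4 cells/ml, then compound added in tenfold dilutions (10⁻⁸–10⁻⁴ M) for 72 h. MTT read at 570 nm; percent growth taken against time-zero and untreated controls. IC50 by linear regression; quadruplicate, at least two experiments.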

[1] = tested on: Vesicular stomatitis virus; assay: Antiviral activity against Vesicular stomatitis virus infected in human cervix carcinoma cells assessed as inhibition of virus-induced cytopathic effect at 0.32 to 100 uM; assay type: functional, organism-based
Summary of the method: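 Confluent human cervix carcinoma (HeLa) cultures received 100 CCID50 of VSV together with the compound at 100, 40, 8, 1.6 or 0.32 μM. Cytopathicity was read at the point of full CPE in infected, untreated control wells.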

[2] = tested on: Mammalian orthoreovirus 1; assay: Antiviral activity against Reovirus-1 infected in african green monkey Vero cells assessed as inhibition of virus-induced cytopathic effect at 0.32 to 100 uM; assay type: functional, organism-based
Summary of the method: (§2)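 Confluent cell cultures were infected with 100 CCID50 of virus in the presence of test compound at 100, 40, 8, 1.6 and 0.32 μM. Cytopathic effect was scored once it was complete in untreated infected controls.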

Influenza A virus [3] = assay: Antiviral activity against Influenza A virus H1N1 infected in MDCK cells assessed as inhibition of virus-induced cytopathic effect at 0.32 to 100 uM; assay type: functional, organism-based
Summary of the method: (§3)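 Confluent MDCK monolayers were infected in the presence of the compound at 100, 40, 8, 1.6 and 0.32 μM. Viral cytopathicity was scored once it was complete in untreated infected control cultures.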

CCRF-CEM = assay: Cytostatic activity against human CEM cells after 3 days by coulter counter analysis; assay type: functional, cell-based; conditions: 72 h
Summary of the method: (§4)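 300,000–500,000 cells/ml mixed 1:1 with compound dilutions and incubated at 37 °C for 2 days (L1210) or 3 days (CEM, HeLa). Cell number counted with a Coulter counter; HeLa trypsinized before counting.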

Felid alphaherpesvirus 1 = assay: Antiviral activity against Feline herpesvirus infected in feline CRFK cells assessed as inhibition of virus-induced cytopathic effect at 0.32 to 100 uM; assay type: functional, organism-based; summary of the method: as §2
Sindbis virus = assay: Antiviral activity against Sindbis virus infected in african green monkey Vero cells assessed as inhibition of virus-induced cytopathic effect at 0.32 to 100 uM; assay type: functional, organism-based; summary of the method: as §2
[4] = Antioxidant activity assessed as inhibition of AAPH-induced linoleic acid lipid peroxidation by measuring conjugated diene hydroperoxide level; assay type: functional; parameters: concentration or dose not given beside the values; conditions: dose or concentration not given here
Summary of the method: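 Linoleic acid sodium salt (10 μL of 16 mM) in 0.05 M phosphate buffer pH 7.4 at 37 °C. Oxidation started under air with 50 μL of 40 mM AAPH. Conjugated diene hydroperoxide formation followed as absorbance rise at 234 nm; control contains the same DMSO level. At least triplicate.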

Punta Toro virus = assay: Antiviral activity against Punta Toro virus infected in african green monkey Vero cells assessed as inhibition of virus-induced cytopathic effect at 0.32 to 100 uM; assay type: functional, organism-based; summary of the method: as §2
Glycine max = assay: Inhibition of soybean LOX assessed as conversion of sodium linoleate to 13- hydroperoxylinoleic acid at 100 uM
[5] = tested on: Human immunodeficiency virus 1; assay: Antiviral activity against HIV1 3B infected in human CEM cells assessed as inhibition of virus-induced CEM giant cell formation at 0.32 to 100 uM after 4 days; assay type: functional, organism-based; conditions: CCRF-CEM
Summary of the method: (§5)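 CEM cells (~3 × 10^5 cells/cm³) exposed to 100 CCID50/ml of virus and seeded into wells holding compound dilutions. Incubated 4 days at 37 °C, then giant cell formation examined microscopically.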

HeLa = assay: Cytostatic activity against human HeLa cells after 3 days by coulter counter analysis; assay type: functional, cell-based; conditions: 72 h; summary of the method: as §4
Coxsackievirus B4 [6] = assay: Antiviral activity against Coxsackievirus B4 infected in african green monkey Vero cells assessed as inhibition of virus-induced cytopathic effect at 0.32 to 100 uM; assay type: functional, organism-based; summary of the method: as §2
MCF7 = assay: Cytostatic activity against human MCF7 cells after 72 hrs by MTT assay; assay type: functional, cell-based; conditions: MCF7, 72 h; summary of the method: as §1
Human respirovirus 3 = assay: Antiviral activity against Parainfluenza virus 3 infected in african green monkey Vero cells assessed as inhibition of virus-induced cytopathic effect at 0.32 to 100 uM; assay type: functional, organism-based; summary of the method: as §2
[7] = tested on: Human immunodeficiency virus 2; assay: Antiviral activity against HIV2 ROD infected in human CEM cells assessed as inhibition of virus-induced CEM giant cell formation at 0.32 to 100 uM after 4 days; assay type: functional, organism-based; conditions: ISOLATE ROD, CCRF-CEM; summary of the method: as §5
[8] = tested on: Respiratory syncytial virus; assay: Antiviral activity against RSV infected in human cervix carcinoma cells assessed as inhibition of virus-induced cytopathic effect at 0.32 to 100 uM; assay type: functional, organism-based; summary of the method: as §2
Coxsackievirus B4 [9] = assay: Antiviral activity against Coxsackievirus B4 infected in human cervix carcinoma cells assessed as inhibition of virus-induced cytopathic effect at 0.32 to 100 uM; assay type: functional, organism-based; summary of the method: as §2
L1210 = assay: Cytostatic activity against mouse L1210 cells after 2 days by coulter counter analysis; assay type: functional, cell-based; conditions: L1210, 48 h; summary of the method: as §4
[10] = tested on: Vesicular stomatitis virus; assay: Antiviral activity against VSV infected in human lung fibroblast assessed as inhibition of virus-induced cytopathic effect at 0.32 to 100 uM; assay type: functional, organism-based
Vaccinia virus = assay: Antiviral activity against Vaccinia virus infected in human lung fibroblast assessed as inhibition of virus-induced cytopathic effect at 0.32 to 100 uM; assay type: functional, organism-based; conditions: Orthopoxvirus vaccinia
Feline coronavirus = assay: Antiviral activity against Feline coronavirus infected in feline CRFK cells assessed as inhibition of virus-induced cytopathic effect at 0.32 to 100 uM; assay type: functional, organism-based; summary of the method: as §2
Influenza B virus = assay: Antiviral activity against Influenza B virus infected in MDCK cells assessed as inhibition of virus-induced cytopathic effect at 0.32 to 100 uM; assay type: functional, organism-based; summary of the method: as §3
Human alphaherpesvirus 2 = assay: Antiviral activity against HSV2 G infected in human lung fibroblast assessed as inhibition of virus-induced cytopathic effect at 0.32 to 100 uM; assay type: functional, organism-based; conditions: strain G; summary of the method: as §2
NCI-H460 = assay: Cytostatic activity against human NCI-H460 cells after 72 hrs by MTT assay; assay type: functional, cell-based; conditions: NCI-H460, 72 h; summary of the method: as §1
Influenza A virus [11] = assay: Antiviral activity against Influenza A virus H3N2 infected in MDCK cells assessed as inhibition of virus-induced cytopathic effect at 0.32 to 100 uM; assay type: functional, organism-based; summary of the method: as §3
[12] = tested on: Radical scavenging activity; assay: Antioxidant activity assessed as DPPH free radical scavenging activity at 100 uM after 60 mins by spectrophotometric analysis; assay type: functional
Summary of the method: (§6)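 0.05 mM DPPH in absolute ethanol mixed with an equal volume of compound in DMSO (final 100 μM). Shaken and left 20 or 60 min, then absorbance read at 517 nm and percent activity calculated. Three replicates, averaged.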

Human alphaherpesvirus 1 = assay: Antiviral activity against HSV1 KOS infected in human lung fibroblast assessed as inhibition of virus-induced cytopathic effect at 0.32 to 100 uM; assay type: functional, organism-based; summary of the method: as §2
[13] = tested on: Radical scavenging activity; assay: Antioxidant activity assessed as DPPH free radical scavenging activity at 100 uM after 20 mins by spectrophotometric analysis; assay type: functional; summary of the method: as §6

Compound	IC50 (HCT-116)	inhibition [1]	inhibition [2]	inhibition (Influenza A virus [3])	IC50 (CCRF-CEM)	inhibition (Felid alphaherpesvirus 1)	inhibition (Sindbis virus)	inhibition [4]	inhibition (Punta Toro virus)	inhibition (Glycine max)	inhibition [5]	IC50 (HeLa)	inhibition (Coxsackievirus B4 [6])	IC50 (MCF7)	inhibition (Human respirovirus 3)	inhibition [7]	inhibition [8]	inhibition (Coxsackievirus B4 [9])	IC50 (L1210)	inhibition [10]	also measured
CC(C)Cc1ccc(C(C)C(=O)NNC(=O)NOCc2ccccc2)cc1 (stereo unspecified)	76 µM	inactive	inactive	inactive	≥ 250 µM	inactive	inactive	100%	inactive	inactive	inactive	178 µM	inactive	50 µM	inactive	inactive	inactive	inactive	192 µM	inactive	inhibition (Vaccinia virus): inactive; inhibition (Feline coronavirus): inactive; inhibition (Influenza B virus): inactive; inhibition (Human alphaherpesvirus 2): inactive; IC50 (NCI-H460): > 100 µM; inhibition (Influenza A virus [11]): inactive; Activity [12]: inactive; inhibition (Human alphaherpesvirus 1): inactive; Activity [13]: inactive
CC(C)Cc1ccc(C(C)C(=O)NNC(=O)NCc2ccccc2)cc1 (stereo unspecified)	34 µM	inactive	inactive	inactive	74 µM	inactive	inactive	12%	inactive	inactive	inactive	173 µM	inactive	29 µM	inactive	inactive	inactive	inactive	110 µM	inactive	inhibition (Vaccinia virus): inactive; inhibition (Feline coronavirus): inactive; inhibition (Influenza B virus): inactive; inhibition (Human alphaherpesvirus 2): inactive; IC50 (NCI-H460): 59 µM; inhibition (Influenza A virus [11]): inactive; Activity [12]: inactive; inhibition (Human alphaherpesvirus 1): inactive; Activity [13]: inactive
CC(C(=O)NNC(=O)NO)c1cccc(Cc2ccccc2)c1 (stereo unspecified)	> 100 µM	inactive	inactive	inactive	155 µM	inactive	inactive	8%	inactive	8%	inactive	176 µM	inactive	> 100 µM	inactive	inactive	inactive	inactive	113 µM	inactive	inhibition (Vaccinia virus): inactive; inhibition (Feline coronavirus): inactive; inhibition (Influenza B virus): inactive; inhibition (Human alphaherpesvirus 2): inactive; IC50 (NCI-H460): > 100 µM; inhibition (Influenza A virus [11]): inactive; Activity [12]: 59%; inhibition (Human alphaherpesvirus 1): inactive; Activity [13]: 36%
CC(C)Cc1ccc(C(C)C(=O)NNC(=O)NCCc2ccccc2)cc1 (stereo unspecified)	26 µM	inactive	inactive	inactive	148 µM	inactive	inactive	33%	inactive	inactive	inactive	≥ 250 µM	inactive	23 µM	inactive	inactive	inactive	inactive	180 µM	inactive	inhibition (Vaccinia virus): inactive; inhibition (Feline coronavirus): inactive; inhibition (Influenza B virus): inactive; inhibition (Human alphaherpesvirus 2): inactive; IC50 (NCI-H460): 51 µM; inhibition (Influenza A virus [11]): inactive; Activity [12]: inactive; inhibition (Human alphaherpesvirus 1): inactive; Activity [13]: inactive
